Myeloid diff 2 = compounds promoting myeloid differentiation. hit rate 1% among 360,000. AID 624256. calls only at 10 µM. ER-HoxA9 myeloid progenitors, lysozyme-GFP differentiation, flow cytometry;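 active = normalized GFP-positive differentiation at or above the plate's own cutoff, the solvent-only control mean plus 3 SD; inconclusive = no clear call, values can overlap the other calls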;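 note: cells exposed to compound for four days before flow analysis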
ATG4B inhibitor = inhibitors of human ATG4B cysteine protease; Q9Y4P1; inhibition, % at 8.33 µM; ATG4B cleavage of LC3-PLA2, NBD-HPC fluorescence, 1 h; AID 504462; hit rate 0.51% among 340,000; in the data active = inhibition above about 40%
Target sequence (Q9Y4P1 whole entry, looked up): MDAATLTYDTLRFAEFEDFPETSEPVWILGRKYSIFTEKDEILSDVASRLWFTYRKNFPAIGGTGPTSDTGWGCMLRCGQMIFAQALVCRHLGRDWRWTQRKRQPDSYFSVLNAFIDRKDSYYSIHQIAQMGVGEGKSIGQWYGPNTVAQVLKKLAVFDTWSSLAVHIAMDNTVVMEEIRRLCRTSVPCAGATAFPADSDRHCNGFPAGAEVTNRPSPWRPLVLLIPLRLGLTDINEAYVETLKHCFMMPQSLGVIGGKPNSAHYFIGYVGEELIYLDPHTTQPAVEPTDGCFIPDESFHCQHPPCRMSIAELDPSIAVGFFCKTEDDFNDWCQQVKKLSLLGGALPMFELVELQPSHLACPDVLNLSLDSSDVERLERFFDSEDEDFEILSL
ABCB6 inh 2 = inhibitors of human ABC transporter ABCB6; fluorescence ratio to DMSO, % at 10 µM; hit rate 0.19% among 360,000; K562-ABCB6 porphyrin accumulation, flow cytometry, 1 h; active compounds read low;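 active = fluorescence ratio to DMSO below 75%, the collection mean minus 3 SD; inconclusive = too few cells collected in the well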;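 note: signal is porphyrin accumulated inside mitochondria; 100% equals median channel fluorescence of DMSO control wells; lower ratio means ABCB6 inhibition with less porphyrin fluorescence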
Arrestin-AP2 inh = human beta-arrestin and AP2 interaction inhibition; AID 504490; FITC-arrestin peptide / GST-AP2 beads, flow cytometry; AP2 beta2 appendage carries R879A mutation; inhibition, % at 10 µM; hit rate 0.31% among 340,000;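 active = inhibition above a set limit, near 3 SD of compounds lacking own fluorescence, cut at about 54% in these data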;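 note: plate controls were DMSO wells for no effect and 5 µM unlabelled arrestin peptide for full effect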
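System: GST-tagged AP2 beta2-adaptin appendage (R879A) on 4 µm glutathione beads / Reagent: FITC-arrestin peptide, 50 nM / Detection: HyperCyt-sampled flow cytometry, FL1 channel, ex 488/em 535 nm / Timing: 12 min plus 1 h, RT / Buffer or medium: PBS plus Tween 20 (0.05%) and BSA (0.1%)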
Exocytosis inh = blocks lytic granule exocytosis; TALL-104 LAMP-1 surface exposure, flow cytometry; cells stimulated with thapsigargin and PMA; inhibition, % at 10 µM; hit rate 0.66% among 360,000;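 active = inhibition above about 55%, limit read from the data; inconclusive = no clear call, values can overlap the other calls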
NRP1-CendR mod = NRP-1/CendR interaction modulation; AID 602438; O14786; hit rate 0.85% among 360,000; inhibition, % at 25 µM; FAM-RPARPAR peptide binding to NRP-1, fluorescence polarization;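 active = inhibition or corrected inhibition above about 18%, plus a signal ratio from 0.5 to 1.5, limit read from the data, passing the limit was not always enough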
Exocytosis CP01 = lytic granule exocytosis inhibition; shares compounds with Exocytosis inh; TALL-104 cells, LAMP-1 externalization, flow cytometry; stimulated with PMA plus thapsigargin; inhibition, % at 10 µM; hit rate 11% among 1,500; AID 651954; in the data active = inhibition above about 60%;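 note: 0% = stimulated vehicle wells and 100% = unstimulated wells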
The depositor's hits bear a star; i = inactive; ? = inconclusive; / = not tested or not shown; + = active, no number. An excerpt weighted towards active compounds, which were near 3.3% of everything screened.

SMILES	Myeloid diff 2	ATG4B inhibitor	ABCB6 inh 2	Arrestin-AP2 inh	Exocytosis inh	NRP1-CendR mod	Exocytosis CP01
CCCCCCCCN1C(=O)[C@H](CC(=O)NCCCOCCCC)C[C@@]2(C(=O)OC)CC(C)(C)CC=C12	i	/	/	/	60*	5	5
CC(C)NC(=O)N(C)C[C@H]1Oc2c(NC(=O)Nc3ccc(C(F)(F)F)cc3)cccc2C(=O)N([C@H](C)CO)C[C@@H]1C	i	-16	94	2	60*	3	-4
CCOC(=O)N1CCN(S(=O)(=O)N2CCCC(C(=O)NCc3cc(OC)ccc3OC)C2)CC1 (centres undefined)	i	/	94	/	-6	12	/
CCn1cc(CN2CCc3c([nH]c4ccccc34)C2c2cccc(OC)c2OC)c(C)n1 (centres undefined)	i	21	96	-13	59*	-4	-5
COc1ccccc1NC(=S)NC1CCCC1	i	8	92	41	-1	11	/
CCN1CCN(CCNC(=O)c2ccc(/C=C3/Sc4ccccc4N(Cc4cccc(Cl)c4)C3=O)cc2)CC1	i	3	96	14	79*	-7	55
CCCCNC(=O)N(O)C1N(/N=C/c2ccco2)C(=S)SC1(C)C (centres undefined)	i	6	97	-1	-3	2	/
COc1cc(C(=O)Nc2sc3c(c2C(=O)NCc2ccco2)CCCC3)cc(OC)c1OC	i	0	91	8	55	2	/
CCN(CC)CCCNC(=S)N1CCN(c2nc(-c3ccccc3)cs2)CC1	i	-1	99	19	83*	2	-3
CC1(C(=O)OCC(=O)Nc2nc(-c3ccc(F)c(F)c3)cs2)CC1(Cl)Cl (centres undefined)	i	-3	95	-1	92*	16	101*
CCOCCCNC(=O)c1ccc(NC(=O)C2CCCO2)cc1 (centres undefined)	i	2	98	8	7	-4	/
Cn1c2c(c(=O)n(C)c1=O)C(C(F)(F)F)(C(F)(F)F)N=C(CCC1CCCCC1)N2	i	-6	93	-6	10	-14	/
CCc1nc2ccc(C(=O)NC3CCN(Cc4ccccc4)CC3)cn2c1N(C)Cc1cc2ccccc2s1	i	/	99	/	59*	-7	65*
COc1ccccc1N1C(=NC(=O)COc2ccccc2)SC2CS(=O)(=O)CC21 (centres undefined)	i	-11	97	-9	0	1	/
COc1ccc(N(CC(=O)NCCSCc2cccc(Cl)c2)S(C)(=O)=O)cc1Cl	i	-14	99	3	60*	-4	-10
O=C(Nc1ccc(C(=O)N2CCOCC2)cc1)Nc1cccc2ccccc12	i	0	91	10	-2	3	/
CCN(C[C@H]1N[C@@](CC)(C(=O)OC)[C@H]2C(=O)N(C)C(=O)[C@@H]12)C(C)=O	i	-3	98	8	0	-5	/
OCCC1CN(CCCc2ccccc2)CCN1CCc1ccccc1 (centres undefined)	i	-2	102	-2	61*	-10	-4
COC(=O)c1ccc(N2Cc3ccccc3/C2=N\C(=O)Nc2ccccc2)cc1	i	-12	97	11	-4	12	/
COC(=O)C1=C(C(=O)OC)[C@@H]2N(C)c3ccccc3[C@@]23C[C@@H](CO)N(C(=O)c2cccs2)C3=N1	i	6	101	20	13	18	/
CCCc1nc2cc(C)c(Br)c(C)n2c1Cc1ccc(OC)cc1C	i	/	98	/	-3	-12	/
O=C1c2ccccc2C(=O)N1CCCCc1cn(C[C@H]2CC[C@@H]([C@@H]3CC[C@H](Cn4cc(CCCCN5C(=O)c6ccccc6C5=O)nn4)O3)O2)nn1	i	-4	96	-6	-1	8	/
COc1ccc(F)cc1-c1cc(C(=O)NCc2ccc(C(F)(F)F)cc2)[nH]n1	i	/	107	/	73*	-4	36
CCCCn1c(SCC(=O)Nc2cc(C(F)(F)F)cc(C(F)(F)F)c2)nnc1C(CC)N(C)C (centres undefined)	i	3	96	7	19	20	/
C=CCn1c(COc2ccccc2F)nnc1SCC(=O)Nc1cc(C)on1	i	-10	100	3	0	-2	/
SMILES	Myeloid diff 2	ATG4B inhibitor	ABCB6 inh 2	Arrestin-AP2 inh	Exocytosis inh	NRP1-CendR mod	Exocytosis CP01
c1ccc(-c2nc(NC3CCCC3)c3ccccc3n2)cc1	i	-1	100	31	57*	8	-5
N#Cc1c(Nc2ccccc2Cl)s[nH]c1=O	i	-8	96	-42	78*	-25	95*
COc1ccc(Br)cc1CNC(=O)C1CCCN(S(=O)(=O)N2CCC(C)CC2)C1 (centres undefined)	i	/	102	/	-2	18	/
CC12CCCC(C(C#N)C(N)=O)(C1)NC(=O)C2C#N (centres undefined)	i	8	93	11	-1	-6	/
C=CCN1N=C(c2ccc(Cl)s2)CSC1=O	i	-4	94	-6	0	2	/
Cc1cc(/C=C2\SC(=S)N(C)C2=O)c(C)n1-c1ccc(O)cc1	i	8	156	-5	9	-141	/
O=C(O)c1ccc(-c2noc(-c3ccccc3F)n2)cc1	i	-3	98	2	97*	-17	-12
CCOC(=O)/C(=C\C=C1/Sc2ccccc2N1CC)C(C)=O	i	-2	116	2	9	135	/
CC(C)OC(=O)Cn1c(-c2ccccc2)c(-c2ccccc2)nnc1=O	i	1	98	-3	-3	9	/
COc1ccc(CCN(C)C(=O)CSc2ncnc3sccc23)cc1OC	i	2	102	-21	77*	-66	-12
Cc1cc(Nc2cccc(Cl)c2)nc(NCc2ccccc2)n1	i	36	96	-3	70*	-5	-9
O=C(O)c1ccccc1C(=O)N1CCN(c2cccc(Cl)c2)CC1	i	-10	94	-6	2	18	/
Cc1cc(NCCCOC(C)C)n2c(nc3ccccc32)c1C#N	i	3	105	-3	62*	-65	-14
CC(Sc1nnc(C2CC2)n1C1CC1)C(=O)Nc1ccccc1C#N (centres undefined)	i	-2	100	-3	6	-6	/
O=C1CC(Cc2ccccc2)C(=O)N1CCc1ccc2c(c1)OCO2 (centres undefined)	i	8	106	2	76*	7	-14
CCOC(=O)N1CCN(CCC(=O)c2ccc(Br)cc2)CC1	i	0	93	-5	88*	-14	8
CCOC(=O)CSc1nc(C(C)(C)C)nc2ccccc12	i	18	102	-1	15	-4	/
O=C1Nc2ccc(Br)cc2/C1=C/C(=O)c1ccccc1	/	-4	97	-22	73*	5	83*
Cc1ccc(C(=O)Nc2ccccc2C(=O)NCc2ccco2)cc1	i	1	?	2	4	-12	/
